Compound activity as filed in PubChem BioAssay.
Only some compounds are listed: those with a hit (about 2% of all), similar ones and a draw of the others.
LYP act – activators of human LYP (PTPN22) phosphatase; Q9Y2R2; recombinant LYP, DiFMUP fluorescence; 0 = plate median, 100 = signal doubled; activation, % at 2 µM; 0.11% of 96,000 active; AID 697;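 active = activation at 2 µM above a set limit, the mean plus 5 SD, cut at about 37% in these data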
PLK1 inh – PLK1 (human) kinase inhibition; recombinant PLK1 kinase, TR-FRET peptide phosphorylation; 0.53% of 97,000 active; inhibition, % at 10 µM; P53350;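 active = inhibition of 50% or more in the single-concentration screen; inactive = inhibition below 50%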;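 note: 0% = DMSO max control and 100% = H-89 dihydrochloride min control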
Rev-RRE block – inhibitors of HIV-1 Rev-RRE RNA interaction; P05866; Rev peptide-RRE RNA binding, FRET; inhibition, % at 8 µM; 0.79% of 97,000 active;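 active = inhibition above the screen-wide mean plus 3 SD, cut at about 35% in these data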;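 note: 0% = median DMSO wells and 100% = median Neomycin B control wells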
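Test system: Cy5-tagged RRE RNA duplex with fluorescein-tagged Rev peptide | Read-out: % inhibition of FRET ratio versus controls | Probe or stimulus: Labelled Rev peptide | Incubation: 5 min RNA-compound premix plus 15 min binding step, 25 °C | Technique: FRET fluorescence readout | Benchmarks: DMSO low control, neomycin B high control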
PLK1 PBD inh – Plk1 (human) PBD binding inhibition. 0.13% of 97,000 active. inhibition, %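 (tested at about 20 µM)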. P53350. AID 693. Plk1 PBD phosphopeptide binding, fluorescence polarization; in the data active = inhibition above about 34%, passing the limit was not always enough
EphB4 antag – antagonists of human EphB4-ephrin-B2 interaction; 0.15% of 97,000 active; inhibition, % at 7 µM; P54760; EphB4 LBD / TNYL-RAW-Alexa532 peptide, fluorescence polarization;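 active = inhibition above the screen-wide mean inhibition plus 3 SD, cut at about 15% in these data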;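 note: 0% = DMSO wells and 100% = excess unlabeled TNYL-RAW peptide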
LYP inh 2 – blocks human PTPN22 phosphatase activity; Q9Y2R2; recombinant LYP catalytic domain, DiFMUP fluorescence; inhibition, % at 2 µM; 0.21% of 96,000 active; AID 640;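 active = inhibition at 2 µM at or above a set limit, the screen mean plus 3 SD, cut at about 24% in these data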;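 note: 0% = DMSO with enzyme and 100% = enzyme fully blocked by orthovanadate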
* marks the source's active call; other numbers are inactive results; . = no result given; [ ] = dose if it differs, or a comment.

SMILES	LYP act	PLK1 inh	Rev-RRE block	PLK1 PBD inh	EphB4 antag	LYP inh 2
Oc1c(C=NCc2ccc(F)cc2)[nH]c2ccc(Br)c(Cl)c12	-9	-7	99*[fluorescence artefact?]	-18	6	11
CCOc1c2ccc(C(=O)NCc3ccc4c(c3)OCO4)cc2nn1CCOC	-3	-12	6	-16	0	5
CCC(CC)C(=O)Nc1cccc(C(=O)Nc2ccc(S(=O)(=O)Nc3ccc(C)cc3)cc2)c1	7	0	8	0	6	-3
Cc1[nH]nc2c1C(c1ccoc1)C(C#N)=C(N)O2 (stereo not given)	8	55*	8	9	6	-10
CN(C)c1ccc(C2N3CC4(C)CN2CC(C)(C3)C4O)cc1 (stereo not given)	.	62*	4	-19	-12	.
COCc1nnc(NC(=O)CC(C)C)s1	9	-4	1	-5	8	-8
CCCc1nnc(NC(=O)CNc2ccc(F)cc2)s1	-3	14	8	-18	16*	0
Cc1sc2nc(CN(Cc3ccccc3)C(=O)NC3CCCCC3)[nH]c(=O)c2c1C	8	50*	8	-9	-4	-7
CC(/C=N/n1c(C2CCCCC2)n[nH]c1=S)=C\c1ccccc1	-23	-7	-3	-6	-6	26*
Cc1ccc(-c2cc(C(=O)N3CCCc4ccccc43)c3ccccc3n2)cc1	-3	-11	4	13	4	2
CCOC(=O)c1c(Nc2ccc(Cl)cc2)sc(/C=C2\C=Nc3ccccc32)c1O	-12	-8	40*	17	-12	12
COc1ccc(CN2CCNC(=O)C2CC(=O)O)cc1OC (stereo not given)	1	-9	10	7	6	-4
Fc1ccc(NCc2cccnc2)cc1F	22	2	41*	-12	-1	-22
O=C(Nc1nc(=S)ss1)c1ccc(Cl)cc1Cl	-4	-7	0	-27	4	4
CCCC1=C(C(=O)OCC)C(c2ccc(F)cc2)n2ncnc2N1 (stereo not given)	4	-9	13	-16	-5	-6
O=C(Nc1ccc2oc(-c3ccc(Cl)c(Cl)c3)nc2c1)c1ncn[nH]1	-40	-6	0	-6	3	40*
CC(C)(C)C1CCC2(CC1)NC(=S)N(c1ccccc1)N2 (stereo not given)	-2	-11	-3	19	1	-1
CNCc1ccccc1OCC(=O)Nc1ccccc1OC	-17	-6	7	-14	-3	19
Cc1cc(NC(c2ccc(Cl)cc2)c2ccc3cccnc3c2O)no1 (stereo not given)	0	-2	8	13	16*	4
O=C(NC(C(=O)N/N=C/c1ccccc1)c1n[nH]c(=O)c2ccccc12)c1ccccc1 (stereo not given)	-24	-16	4	-15	1	26*
O=C(O)CC1C(=O)NCCN1CCCc1ccccc1 (stereo not given)	4	-26	0	12	5	-5
Cc1c(NC(=O)Cn2ccc([N+](=O)[O-])n2)c(=O)n(-c2ccccc2)n1C	5	-8	6	3	-8	-1
N#C/C(=C/c1ccc(N2CCOCC2)o1)c1nc2ccccc2[nH]1	1	-98	136*[fluorescence artefact?]	-234	-6	-1
O=C1C2C3CCCC3=C3CCCC3C2C(=O)N1c1cccc(Cl)c1 (stereo not given)	9	4	15	-2	0	-9
COc1cccc(C(CC(=O)Nc2cccc3ccccc23)NC(=O)c2ccccc2)c1 (stereo not given)	21	-11	5	-6	-10	-26
SMILES	LYP act	PLK1 inh	Rev-RRE block	PLK1 PBD inh	EphB4 antag	LYP inh 2
OCCCNC(=S)Nc1ccc2nc(-c3ccccn3)c(-c3ccccn3)nc2c1	5	-5	36*	2	3	0
Cn1cccc1/C=C1\CC(C(C)(C)C)C/C(=C\c2cccn2C)C1=O (stereo not given)	-6	-9	125*[fluorescence artefact?]	-87	3	6
CCCC(C(=O)NC1CCCC1)N(C(=O)Cn1nnc(-c2ccc(C)o2)n1)c1ccccc1OC (stereo not given)	6	-17	2	-15	-3	-6
Cc1cc(C)c(NC(=O)c2ccc(CN3CCc4ccccc4C3)cc2)c(C)c1	-10	-6	17	-17	3	6
Cc1ccc2nc(SCc3nnc(-c4ccccc4Br)o3)[nH]c2c1	3	-2	15	8	0	0
COC(=O)c1ccc(NC(=O)CN2CCN(c3cccc(Cl)c3)CC2)cc1	1	-6	13	-3	17*	0
COc1ccc(S(=O)(=O)N(CCc2ccccc2)CC(=O)NC(C)C)cc1	-2	-5	6	-14	3	-1
c1ccc(-c2nc3ccccc3nc2N2CCOCC2)cc1	5	-4	2	-10	-7	-7
CC1CCN(C(=O)c2ccc3c(c2NCCO)C(=O)c2ccccc2C3=O)CC1	12	4	-30	-38	4	-15
COCCn1c(SCC(=O)NCc2ccc3c(c2)OCO3)nnc1-c1c[nH]c2ccccc12	.	63*	5	-4	-8	.
CC1=CC2=C(OC1N(C)C)c1cccc3cccc(c13)C2=O (stereo not given)	4	0	48*	3	3	0
N#CC1(C#N)C2=C(CCCC2)NC(c2ccccc2)C1(C#N)C#N (stereo not given)	-12	-4	47*	-7	0	14
COc1ccc2[nH]c(=O)c(CN(C(=O)c3ccccn3)C3CCCCC3)cc2c1	-4	-8	5	-17	-10	4
CCN(CC)c1ccc(C=C2C(=O)OC(C)(C(C)(C)C)OC2=O)cc1 (stereo not given)	.	-9	.	.	.	.
CCOC(=O)C1=C(O)/C(=C/c2cn(CC(=O)NCC3CCCO3)c3ccccc23)SC1=Nc1ccc(C)cc1 (stereo not given)	-19	-7	41*	10	0	19
Cc1cc(C(=O)Nc2nc3c(s2)CCCC3)no1	5	-8	0	-26	-2	-8
O=C(CSc1nnc(-c2cccs2)n1-c1cccc(Cl)c1)c1cccc2c1OCCO2	-24	-25	7	13	9	25*
O=C(c1ccc(Cl)cc1)C1C2C(=O)N(c3ccccc3)C(=O)C2C2CCCN21 (stereo not given)	5	-7	58*	-13	-11	-5
Cc1nn(-c2cccc(C(F)(F)F)c2)c(Cl)c1/C=N/n1cnnc1	0	-3	36*	-6	-4	-3
O=C1CN(c2ccc(Cl)cc2)C(=O)CN1NC(=S)Nc1ccc(Cl)cc1	-7	-16	0	12	2	11
CNC(=O)CC1C(=O)N(C)C(=S)N1NC(=O)c1ccc(Cl)cc1 (stereo not given)	-3	-6	4	4	3	6
O=C1C2C3CCCC3=C3CCCC3C2C(=O)N1c1ccc(Cl)cc1 (stereo not given)	-4	-7	13	3	-5	5
